Assay results as given in ChEMBL document CHEMBL2046311, “Design, synthesis, and molecular hybrids of caudatin and cinnamic acids as novel anti-hepatitis B virus agents” (Eur J Med Chem, 2012).

Key:
Hepatitis B virus [1] = experiment: Antiviral activity against Hepatitis B virus infected in human HepG2(2.2.15) cells assessed as inhibition of viral e antigen secretion by ELISA; type: functional, organism-based
Summary of the method: (§1)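 HepG 2.2.15 cells in RPMI-1640 with 10% fetal calf serum at 37 °C, 5% CO2. Compounds dissolved in DMSO, culture DMSO below 2.5 μL/mL. Secreted HBeAg and HBsAg measured by ELISA. IC50 values are means of at least two experiments.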

[2] = Selectivity index, ratio of CC50 for human HepG2(2.2.15) cells to IC50 for Hepatitis B virus infected in human HepG2(2.2.15) cells assessed as inhibition of viral surface antigen secretion; type: functional
Summary of the method: (§2)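 SI calculated as CC50 (MTT, HepG 2.2.15) divided by IC50 for the named read-out (HBV DNA by real-time PCR, or HBeAg or HBsAg secretion by ELISA), in the same cell line.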

[3] = Selectivity index, ratio of CC50 for human HepG2(2.2.15) cells to IC50 for Hepatitis B virus infected in human HepG2(2.2.15) cells assessed as inhibition of viral DNA replication; type: functional; summary of the method: as §2
Hepatitis B virus [4] = experiment: Antiviral activity against Hepatitis B virus infected in human HepG2(2.2.15) cells assessed as inhibition of viral DNA replication by PCR analysis; type: functional, organism-based
Summary of the method: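 HepG 2.2.15 cells grown in RPMI-1640 with 10% fetal calf serum, […] and penicillin/streptomycin at 37 °C, 5% CO2. Compounds added in DMSO, kept below 2.5 μL/mL. HBV DNA quantified by SYBR Green real-time PCR with HBV-specific primers spanning 541–591 bp. IC50 values are means of at least two experiments.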

[5] = Selectivity index, ratio of CC50 for human HepG2(2.2.15) cells to IC50 for Hepatitis B virus infected in human HepG2(2.2.15) cells assessed as inhibition of viral e antigen secretion; type: functional; summary of the method: as §2
[6] = Cytotoxicity against human HepG2(2.2.15) cells by modified-MTT assay; type: cell-based
Summary of the method: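 HepG 2.2.15 cells in RPMI-1640 with 10% fetal calf serum at 37 °C, 5% CO2. Compounds in DMSO, final DMSO below 2.5 μL/mL. Viability read by modified MTT method. CC50 is the mean of at least two experiments.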

Hepatitis B virus [7] = experiment: Antiviral activity against Hepatitis B virus infected in human HepG2(2.2.15) cells assessed as inhibition of viral surface antigen secretion by ELISA; type: functional, organism-based; summary of the method: as §1

Row | Compound | IC50 (Hepatitis B virus [1]) | Ratio CC50/IC50 [2] | Ratio CC50/IC50 [3] | IC50 (Hepatitis B virus [4]) | Ratio CC50/IC50 [5] | CC50 [6] | IC50 (Hepatitis B virus [7])
1 | CC(=O)[C@]1(O)CC[C@@]2(O)[C@]1(C)[C@H](OC(=O)/C=C(\C)C(C)C)C[C@@H]1[C@@]3(C)CC[C@H](OC(=O)/C=C/c4ccccc4)CC3=CC[C@]12O | 94.2 µM | >29.3 | >239.9 | 5.91 µM | >15 | > 1420 µM | 48.3 µM
2 | CC(=O)[C@]1(O)CC[C@@]2(O)[C@]1(C)[C@H](OC(=O)/C=C(\C)C(C)C)C[C@@H]1[C@@]3(C)CC[C@H](OC(=O)/C=C/c4ccccc4Cl)CC3=CC[C@]12O | 550 µM | >40.4 | >50.1 | 22.9 µM | >2.1 | > 1150 µM | 28.4 µM
3 | CC(=O)[C@]1(O)CC[C@@]2(O)[C@]1(C)[C@H](OC(=O)/C=C(\C)C(C)C)C[C@@H]1[C@@]3(C)CC[C@H](OC(=O)/C=C/c4ccc(Cl)c([N+](=O)[O-])c4)CC3=CC[C@]12O | 79.5 µM | 47.3 | 71.3 | 6.31 µM | 5.7 | 450 µM | 9.52 µM
4 | CC(=O)[C@]1(O)CC[C@@]2(O)[C@]1(C)[C@H](OC(=O)/C=C(\C)C(C)C)C[C@@H]1[C@@]3(C)CC[C@H](OC(=O)/C=C/c4ccc(F)c(C(F)(F)F)c4)CC3=CC[C@]12O | 798 µM | >18.6 | >149.2 | 8.93 µM | >1.7 | > 1330 µM | 71.6 µM
5 | CC(=O)[C@]1(O)CC[C@@]2(O)[C@]1(C)[C@H](OC(=O)/C=C(\C)C(C)C)C[C@@H]1[C@@]3(C)CC[C@H](OC(=O)/C=C/c4ccccc4C(F)(F)F)CC3=CC[C@]12O | > 1280 µM | 37.6 | 352.9 | 5 µM | <1.4 | 1760 µM | 46.9 µM
6 | CC(=O)[C@]1(O)CC[C@@]2(O)[C@]1(C)[C@H](OC(=O)/C=C(\C)C(C)C)C[C@@H]1[C@@]3(C)CC[C@H](OC(=O)/C=C/c4cccc(Br)c4)CC3=CC[C@]12O | 12.5 µM | 29.9 | 97 | 4.42 µM | 34.4 | 429 µM | 14.4 µM
7 | CC(=O)[C@]1(O)CC[C@@]2(O)[C@]1(C)[C@H](OC(=O)/C=C(\C)C(C)C)C[C@@H]1[C@@]3(C)CC[C@H](OC(=O)/C=C/c4cc(F)cc(F)c4)CC3=CC[C@]12O | 90.7 µM | >66 | >72 | 18.6 µM | >14.8 | > 1340 µM | 20.3 µM
8 | CC(=O)[C@]1(O)CC[C@@]2(O)[C@]1(C)[C@H](OC(=O)/C=C(\C)C(C)C)C[C@@H]1[C@@]3(C)CC[C@H](OC(=O)/C=C/c4ccc5c(c4)OCO5)CC3=CC[C@]12O | 43.7 µM | >176.7 | >256.7 | 6.45 µM | >37.9 | > 1660 µM | 9.37 µM
9 | CC(=O)[C@]1(O)CC[C@@]2(O)[C@]1(C)[C@H](OC(=O)/C=C(\C)C(C)C)C[C@@H]1[C@@]3(C)CC[C@H](OC(=O)/C=C/c4ccc(F)cc4)CC3=CC[C@]12O | 39.5 µM | >28.3 | >123.9 | 10.4 µM | >32.6 | > 1290 µM | 45.6 µM
10 | CC(=O)[C@]1(O)CC[C@@]2(O)[C@]1(C)[C@H](OC(=O)/C=C(\C)C(C)C)C[C@@H]1[C@@]3(C)CC[C@H](OC(=O)/C=C/c4ccc(Cl)cc4Cl)CC3=CC[C@]12O | 1180 µM | >8.8 | >130.3 | 14.5 µM | >1.6 | > 1890 µM | 216 µM
11 | CC(=O)[C@]1(O)CC[C@@]2(O)[C@]1(C)[C@H](OC(=O)/C=C(\C)C(C)C)C[C@@H]1[C@@]3(C)CC[C@H](OC(=O)/C=C/c4ccc(C(F)(F)F)cc4)CC3=CC[C@]12O | 1270 µM | >21.1 | >125.9 | 10.1 µM | >1 | > 1270 µM | 60.2 µM
12 | CC(=O)[C@]1(O)CC[C@@]2(O)[C@]1(C)[C@H](OC(=O)/C=C(\C)C(C)C)C[C@@H]1[C@@]3(C)CC[C@H](OC(=O)/C=C/c4ccc(F)c(F)c4F)CC3=CC[C@]12O | 14 µM | >71.1 | 140.2 | 2.83 µM | 28.3 | 397 µM | < 5.58 µM
13 | CC(=O)[C@]1(O)CC[C@@]2(O)[C@]1(C)[C@H](OC(=O)/C=C(\C)C(C)C)C[C@@H]1[C@@]3(C)CC[C@H](OC(=O)/C=C/c4cccc(C)c4)CC3=CC[C@]12O | 132 µM | >54.7 | >192.6 | 7.22 µM | >10.5 | > 1390 µM | 25.4 µM
14 | CC(=O)[C@]1(O)CC[C@@]2(O)[C@]1(C)[C@H](OC(=O)/C=C(\C)C(C)C)C[C@@H]1[C@@]3(C)CC[C@H](OC(=O)/C=C/c4cccc(F)c4F)CC3=CC[C@]12O | 16.4 µM | 9 | >41.2 | 2.86 µM | 7.2 | 118 µM | 13.2 µM
15 | CC(=O)[C@]1(O)CC[C@@]2(O)[C@]1(C)[C@H](OC(=O)/C=C(\C)C(C)C)C[C@@H]1[C@@]3(C)CC[C@H](OC(=O)/C=C/c4ccc(C=O)cc4)CC3=CC[C@]12O | 19.2 µM | 1.7 | 6.3 | 6.34 µM | 2.1 | 40.2 µM | 23.5 µM
16 | CC(=O)[C@]1(O)CC[C@@]2(O)[C@]1(C)[C@H](OC(=O)/C=C(\C)C(C)C)C[C@@H]1[C@@]3(C)CC[C@H](OC(=O)/C=C/c4cccc(Cl)c4)CC3=CC[C@]12O | 359 µM | >70.1 | >103.6 | 12.7 µM | >3.7 | > 1320 µM | 18.8 µM
17 | COc1ccc(/C=C/C(=O)O[C@H]2CC[C@@]3(C)C(=CC[C@]4(O)[C@@H]3C[C@@H](OC(=O)/C=C(\C)C(C)C)[C@@]3(C)[C@]4(O)CC[C@@]3(O)C(C)=O)C2)cc1 | 569 µM | >12.9 | >127.1 | 10.9 µM | >2.4 | > 1380 µM | 108 µM
18 | COc1cc(/C=C/C(=O)O[C@H]2CC[C@@]3(C)C(=CC[C@]4(O)[C@@H]3C[C@@H](OC(=O)/C=C(\C)C(C)C)[C@@]3(C)[C@]4(O)CC[C@@]3(O)C(C)=O)C2)cc(OC)c1 | 380 µM | >34.6 | >87.4 | 11.7 µM | >2.7 | > 1020 µM | 29.6 µM
